Key:
Assay type in all cases: functional
[1] = Growth inhibition of human RXF393 cells assessed as cell growth at 10^-8 M after 48 hrs by SRB assay; conditions: RXF 393, 48 h, read-out: Activity
DU-145 = assay: Growth inhibition of human DU145 cells assessed as cell growth at 10^-4 M after 48 hrs by SRB assay; conditions: DU-145, 48 h, read-out: Activity
Procedure, shortened: (§1)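 Five-dose NCI panel protocol. Each dose (10^-4 to 10^-8 M, 10-fold steps) was given as 48 h continuous exposure, and protein was measured by SRB staining. Percentage growth at each level is [(Ti−Tz)/(C−Tz)]×100, where Tz is time-zero absorbance and C is untreated control.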

NCI-H460 = assay: Growth inhibition of human NCI-H460 cells assessed as cell growth at 10^-5 M after 48 hrs by SRB assay; conditions: NCI-H460, 48 h, read-out: Activity
SK-MEL-28 = assay: Growth inhibition of human SK-MEL-28 cells assessed as cell growth at 10^-6 M after 48 hrs by SRB assay; conditions: SK-MEL-28, 48 h, read-out: Activity
RXF 393 = assay: Cytotoxicity against human RXF393 cells after 48 hrs by SRB assay; conditions: RXF 393, 48 h
Procedure, shortened: (§2)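 NCI 60-cell-line panel of human tumour lines from nine cancer types. Continuous 48 h exposure at five 10-fold dilutions from 10^-4 to 10^-8 M, with 5-FU as positive control. SRB protein stain read spectrophotometrically at time zero, untreated control and each concentration. GI50, TGI and LC50 were derived from the [(Ti−Tz)/(C−Tz)]×100 growth relations, and out-of-range values are given as > or < the tested limits.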

[2] = Growth inhibition of human HCT15 cells assessed as cell growth at 10^-6 M after 48 hrs by SRB assay; conditions: HCT-15, 48 h, read-out: Activity
SK-MEL-5 = assay: Growth inhibition of human SK-MEL-5 cells assessed as cell growth at 10^-6 M after 48 hrs by SRB assay; conditions: SK-MEL-5, 48 h, read-out: Activity
[3] = Growth inhibition of human RXF393 cells assessed as cell growth at 10^-4 M after 48 hrs by SRB assay; conditions: RXF 393, 48 h, read-out: Activity
MDA-MB-468 [4] = assay: Cytotoxicity against human MDA-MB-468 cells after 48 hrs by SRB assay; conditions: MDA-MB-468, 48 h; procedure, shortened: as §2
MCF7 = assay: Growth inhibition of human MCF7 cells assessed as cell growth at 10^-4 M after 48 hrs by SRB assay; conditions: MCF7, 48 h, read-out: Activity
SNB-19 = assay: Growth inhibition of human SNB19 cells assessed as cell growth at 10^-6 M after 48 hrs by SRB assay; conditions: SNB-19, 48 h, read-out: Activity
RPMI-8226 = assay: Growth inhibition of human RPMI8226 cells assessed as cell growth at 10^-4 M after 48 hrs by SRB assay; conditions: RPMI-8226, 48 h, read-out: Activity
MDA-MB-468 [5] = assay: Growth inhibition of human MDA-MB-468 cells assessed as cell growth at 10^-4 M after 48 hrs by SRB assay; conditions: MDA-MB-468, 48 h, read-out: Activity
[6] = Growth inhibition of human SF539 cells assessed as cell growth at 10^-8 M after 48 hrs by SRB assay; conditions: SF-539, 48 h, read-out: Activity
NCI-H226 = assay: Growth inhibition of human NCI-H226 cells assessed as cell growth at 10^-5 M after 48 hrs by SRB assay; conditions: NCI-H226, 48 h, read-out: Activity
A498 = assay: Growth inhibition of human A498 cells assessed as cell growth at 10^-4 M after 48 hrs by SRB assay; conditions: A498, 48 h, read-out: Activity; procedure, shortened: as §1
[7] = Growth inhibition of human UACC62 cells assessed as cell growth at 10^-7 M after 48 hrs by SRB assay; conditions: UACC-62, 48 h, read-out: Activity
NCI-H322M = assay: Growth inhibition of human NCI-H322M cells assessed as cell growth at 10^-8 M after 48 hrs by SRB assay; conditions: read-out: Activity
[8] = Growth inhibition of human HCT15 cells assessed as cell growth at 10^-4 M after 48 hrs by SRB assay; conditions: HCT-15, 48 h, read-out: Activity
ACHN = assay: Growth inhibition of human ACHN cells assessed as cell growth at 10^-7 M after 48 hrs by SRB assay; conditions: read-out: Activity; procedure, shortened: as §1
K562 = assay: Growth inhibition of human K562 cells assessed as cell growth at 10^-7 M after 48 hrs by SRB assay; conditions: K562, 48 h, read-out: Activity
[9] = Growth inhibition of human NCI-ADR-RES cells assessed as cell growth at 10^-8 M after 48 hrs by SRB assay; conditions: read-out: Activity
[10] = Cytotoxicity against human UACC62 cells after 48 hrs by SRB assay; conditions: UACC-62, 48 h
Procedure, shortened: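 NCI 60-cell-line panel, 48 h continuous exposure to five 10-fold dilutions from 10^-4 to 10^-8 M. SRB protein staining was read spectrophotometrically, with time-zero, untreated-control and treated absorbances. GI50, TGI and LC50 were derived from the percentage-growth formulas. Values outside the tested range are expressed as more or less than the maximum or minimum concentration.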

[11] = Growth inhibition of human UACC62 cells assessed as cell growth at 10^-6 M after 48 hrs by SRB assay; conditions: UACC-62, 48 h, read-out: Activity
[12] = Growth inhibition of human HCT15 cells assessed as cell growth at 10^-8 M after 48 hrs by SRB assay; conditions: HCT-15, 48 h, read-out: Activity
T47D = assay: Growth inhibition of human T47D cells assessed as cell growth at 10^-4 M after 48 hrs by SRB assay; conditions: read-out: Activity
SF-268 = assay: Growth inhibition of human SF268 cells assessed as cell growth at 10^-5 M after 48 hrs by SRB assay; conditions: SF-268, 48 h, read-out: Activity
786-0 = assay: Growth inhibition of human 786-0 cells assessed as cell growth at 10^-5 M after 48 hrs by SRB assay; conditions: 786-0, 48 h, read-out: Activity; procedure, shortened: as §1
[13] = Growth inhibition of human HOP92 cells assessed as cell growth at 10^-4 M after 48 hrs by SRB assay; conditions: HOP-92, 48 h, read-out: Activity
U-251 = assay: Growth inhibition of human U251 cells assessed as cell growth at 10^-6 M after 48 hrs by SRB assay; conditions: U-251, 48 h, read-out: Activity
[14] = read-out: LC50 (the source's name)
[15] = read-out: pLC50 (the source's name) (converted)

Cc1ccc(-c2nc3ccc(Cl)cc3c(=O)n2/N=C/c2ccccc2)cc1
growth at 0.01 µM [1]: 97%
growth at 100 µM (DU-145): 49%
growth at 10 µM (NCI-H460): 23%
growth at 1 µM (SK-MEL-28): 93%
GI50 (RXF 393; read-out: GI50): 6.46 µM
CC50 (RXF 393; [14]): > 100 µM
TGI (RXF 393; read-out: TGI): > 100 µM
GI50 (RXF 393; read-out: pGI50 (converted)): 6.46 µM
CC50 (RXF 393; [15]): > 100 µM
TGI (RXF 393; read-out: pTGI): > 100 µM
growth at 1 µM [2]: 93%
growth at 1 µM (SK-MEL-5): 77%
growth at 100 µM [3]: 19%
GI50 (MDA-MB-468 [4]; read-out: GI50): 57.6 µM
LC50 (MDA-MB-468 [4]; read-out: LC50): > 100 µM
TGI (MDA-MB-468 [4]; read-out: TGI): > 100 µM
GI50 (MDA-MB-468 [4]; read-out: pGI50 (converted)): 57.5 µM
LC50 (MDA-MB-468 [4]; read-out: pLC50 (converted)): > 100 µM
TGI (MDA-MB-468 [4]; read-out: pTGI): > 100 µM
growth at 100 µM (MCF7): 38%
growth at 1 µM (SNB-19): 88%
growth at 100 µM (RPMI-8226): 60%
growth at 100 µM (MDA-MB-468 [5]): 45%
growth at 0.01 µM [6]: 90%
growth at 10 µM (NCI-H226): 38%
growth at 100 µM (A498): 17%
growth at 0.1 µM [7]: 88%
growth at 0.01 µM (NCI-H322M): 87%
growth at 100 µM [8]: 69%
growth at 0.1 µM (ACHN): 88%
growth at 0.1 µM (K562): 97%
growth at 0.01 µM [9]: 98%
GI50 ([10]; read-out: GI50): 25.8 µM
CC50 [10, 14]: > 100 µM
TGI ([10]; read-out: TGI): > 100 µM
GI50 ([10]; read-out: pGI50 (converted)): 25.7 µM
CC50 [10, 15]: > 100 µM
TGI ([10]; read-out: pTGI): > 100 µM
growth at 1 µM [11]: 80%
growth at 0.01 µM [12]: 92%
growth at 100 µM (T47D): 14%
growth at 10 µM (SF-268): 50%
growth at 10 µM (786-0): 18%
growth at 100 µM [13]: 15%
growth at 1 µM (U-251): 93%
